Results: ChEMBL document CHEMBL1142626, “Insecticidal and mutagenic evaluation of two annonaceous acetogenins” (J Nat Prod, 2000)

How the values were obtained:
Myzus persicae [1] = assay: Antifeedant effect against Myzus persicae assessed as inhibition index at 100 ug/cm2 relative to control; type: functional; parameters: scale not given: the % may be the effect or the level left
In short: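 Choice settling test on apterous adult M. persicae: 20 boxes of 10 aphids per treatment. Settling inhibition %SI = [1 − (%aphids on treated/%aphids on control surface)] × 100.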

[2] = system: Leptinotarsa decemlineata; assay: Insecticidal activity against Leptinotarsa decemlineata assessed as mortality at 5 ug by hemolymph injection after 72 hrs; type: functional
In short: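 Adult L. decemlineata (20 beetles) were injected with 5 µg in DMSO through the metepimeron suture of the thorax. Beetles were kept on potato leaves. Symptoms and mortality were recorded up to 3 days, analysed by contingency tables and Abbott-corrected.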

Spodoptera littoralis [3] = assay: Antifeedant effect against Spodoptera littoralis assessed as feeding reduction at 100 ug/cm2 relative to control; type: functional; parameters: scale not given: the % may be the effect or the level left
In short: (§1)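 Choice test on leaf disks using adult L. decemlineata or newly emerged fifth-instar S. littoralis larvae. Five to 10 plates per treatment, three insects each. Uneaten leaf-disk area was measured by scanner. %FR = [1 − (treatment/control consumption)] × 100 per arena. Where FR exceeded 50%, EC50 was taken from linear regression of %FR on log dose.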

[4] = system: Leptinotarsa decemlineata; assay: Antifeedant effect against Leptinotarsa decemlineata assessed as feeding reduction at 10 ug/cm2; type: functional, organism-based; in short: as §1
Myzus persicae [5] = assay: Insecticidal activity against Myzus persicae assessed as increase in mortality at 100 ug/cm2 observed daily for 4 days; type: functional, organism-based
In short: (§2)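 No-choice test: 20 boxes, each with five same-age apterous adult M. persicae (100 insects). Nymphs produced in the first 48 h were separated from adults and kept in similarly treated boxes. Both were observed daily for 4 days for mortality. Analysed by contingency tables and LSD test.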

Spodoptera littoralis [6] = assay: Antifeedant effect against Spodoptera littoralis L6 larvae assessed as relative consumption rate at 10 ug, po after 72 hrs; type: functional
In short: (§3)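 Preweighed, newly emerged S. littoralis L6 larvae (20 per experiment) were orally cannulated with 10 µg in 2 µL DMSO; controls got solvent alone. Relative consumption and growth rates were calculated at 72 h on a dry-weight basis. Log-transformed weights were analysed by ANOVA with LSD tests.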

Spodoptera littoralis [7] = assay: Antifeedant effect against Spodoptera littoralis L6 larvae assessed as relative growth rate at 10 ug, po after 72 hrs; type: functional; in short: as §3
Myzus persicae [8] = assay: Insecticidal activity against Myzus persicae assessed as offspring production at 50 ug/cm2 observed daily for 4 days; type: functional, organism-based; in short: as §2
Myzus persicae [9] = assay: Insecticidal activity against Myzus persicae assessed as offspring production at 100 ug/cm2 observed daily for 4 days; type: functional, organism-based; in short: as §2

## C=C(C)[C@H]1Cc2c(ccc3c2O[C@@H]2COc4cc(OC)c(OC)cc4[C@@H]2C3=O)O1 [ROTENONE]
Myzus persicae [1]
  Activity: <40%
[2]
  Activity: 100%
Spodoptera littoralis [3]
  Activity: >40%
[4]
  Activity: Toxic
Myzus persicae [5]
  Activity: Non-toxic
Spodoptera littoralis [6]
  Activity: 20.88 mg
Spodoptera littoralis [7]
  Activity: 3.47 mg
Myzus persicae [8]
  Activity: Toxic
Myzus persicae [9]
  Activity: Toxic
